Reference: article PMC4229637 (British Journal of Cancer, 2014)
Where two headings read alike, the source gives them in different places.

Key:
[1] = MK-2206 plasma concentration; type: in vivo, human; conditions: for Plasma MK-2206, Median / Plasma MK-2206, Range: cycle 1 day 8
[2] = test system: AKT1; conditions: read-out: IC50 AKT1; ref Yap et al, 2011; cited from earlier work
[3] = test system: AKT2; conditions: read-out: IC50 AKT2; ref Yap et al, 2011; cited from earlier work
[4] = test system: AKT3; conditions: read-out: IC50 AKT3; ref Yap et al, 2011; cited from earlier work
[5] = test system: patients; conditions: cited from earlier work; for main toxicities: single agent phase I
[6] = ref Biondo et al, 2011, Yap et al; cited from earlier work
[7] = Ridaforolimus concentration in whole blood; type: in vivo, human; conditions: cycle 1 day 8; Dalotuzumab (10 mg kg^–1 QW)+ridaforolimus (20 mg QD × 5); N=4; some samples up to 2.5 h post dose
[8] = MK-0752 plasma concentration; type: in vivo, human
Outline: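 Test compound was given orally at 1800 mg once weekly with IV anti-IGF-1R antibody once weekly, in 28-day cycles. Pre-dose plasma was taken weekly during cycle 1 and on day 1 of subsequent cycles. Plasma levels were quantified by validated HPLC-MS/MS.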

[9] = Dalotuzumab concentration in serum; type: in vivo, human; conditions: for Serum dalotuzumab, Median / Serum dalotuzumab, Range: cycle 1 day 8
[10] = Dalotuzumab (10 mg kg^–1 QW)+MK-2206 (90 mg QW), N=3
[11] = Dalotuzumab (10 mg kg^–1 QW)+MK-2206 (135 mg QW), N=8
[12] = Dalotuzumab (10 mg kg^–1 QW)+MK-2206 (150 mg QW), N=10
[13] = Dalotuzumab (10 mg kg^–1 QW)+MK-2206 (200 mg QW), N=3
[14] = cycle 1 day 8, Dalotuzumab (7.5 mg kg^–1 QW)+MK-0752 (1800 mg QW), N=3
[15] = Dalotuzumab (7.5 mg kg^–1 QW)+MK-0752 (1800 mg QW), N=4
[16] = Dalotuzumab (10 mg kg^–1 QW)+MK-0752 (1800 mg QW), N=11
[17] = Dalotuzumab (10 mg kg^–1 QW)+ridaforolimus (20 mg QD × 5), N=2
[18] = phase I clinical trial of single-agent dalotuzumab, ref Atzori et al, 2011

Compound: NC1(c2ccc(-c3nc4ccn5c(=O)[nH]nc5c4cc3-c3ccccc3)cc2)CCC1 [MK-2206]
- dose proportional increase of Ctrough levels ([1]; MK-2206 90, 135, 150, and 200 mg QW): not discernible
- Plasma MK-2206, Median [1, 10]: 12.9 nmol l^–1
- Plasma MK-2206, Range [1, 10]: 10.3–20.4 nmol l^–1
- Plasma MK-2206, Median [1, 11]: 29.1 nmol l^–1
- Plasma MK-2206, Range [1, 11]: 0.687–41.1 nmol l^–1
- Plasma MK-2206, Median [1, 12]: 9.08 nmol l^–1
- Plasma MK-2206, Range [1, 12]: 0.736–26.7 nmol l^–1
- Plasma MK-2206, Median [1, 13]: 37.6 nmol l^–1
- Plasma MK-2206, Range [1, 13]: 20.3–50.9 nmol l^–1
- IC50 [3]: 0.012 µM
- IC50 [4]: 0.065 µM
- main toxicities ([5]; ref Biondo et al, 2011, Yap et al): rash, nausea, vomiting, diarrhoea, and hyperglycaemia
- RP2D ([5]; single agent, weekly, ref Biondo et al, 2011): 135 to 200 mg
- half-life [6]: 40 to 100 h

Compound: CO[C@H]1C[C@@H]2CC[C@@H](C)[C@@](O)(O2)C(=O)C(=O)N2CCCC[C@H]2C(=O)O[C@H]([C@H](C)C[C@@H]2CC[C@@H](OP(C)(C)=O)[C@H](OC)C2)CC(=O)[C@H](C)/C=C(\C)[C@@H](O)[C@@H](OC)C(=O)[C@H](C)C[C@H](C)/C=C/C=C/C=C/1C [Ridaforolimus]
- Whole blood ridaforolimus, Median [7]: 86.7 ng ml^–1
- Whole blood ridaforolimus, Range [7]: 3.12–184 ng ml^–1
- RP2D ([5]; IV, 5 days every 2 weeks, ref Mita et al, 2008): 12.5 mg daily
- Main adverse events ([5]; single agent phase I trials, ref Mita et al, 2013, Mita et al, 2008): mucositis, fatigue, rash, nausea, diarrhoea, myelosuppression, and dyslipidaemia

Compound: O=C(O)CC[C@H]1CC[C@@](c2cc(F)ccc2F)(S(=O)(=O)c2ccc(Cl)cc2)CC1 [MK-0752]
- Plasma MK-0752, Median [8, 14]: 8.06 μmol l^–1
- Plasma MK-0752, Range [8, 14]: 1.49–11.6 μmol l^–1
- Plasma MK-0752, Median ([8]; cycle 1 day 8, Dalotuzumab (10 mg kg^–1 QW)+MK-0752 (1800 mg QW), N=11): 1.63 μmol l^–1
- plasma trough levels, patients receiving 7.5 mg kg^–1 vs 10 mg kg^–1 dalotuzumab ([8]; weekly dosing with 1800 mg MK-0752): comparable
- main toxicities ([5]; ref Krop et al, 2012): fatigue, nausea, and diarrhoea

Compound: Dalotuzumab: humanised IgG1 monoclonal antibody that binds IGF-1R
- Serum dalotuzumab, Median [9, 15]: 39.3 μg ml^–1
- Serum dalotuzumab, Range [9, 15]: 16.7–91.7 μg ml^–1
- Serum dalotuzumab, Median [9, 16]: 41.7 μg ml^–1
- Serum dalotuzumab, Range [9, 16]: 5.69–97.9 μg ml^–1
- Serum dalotuzumab, Median [9, 10]: 33.8 μg ml^–1
- Serum dalotuzumab, Range [9, 10]: 29.3–56.6 μg ml^–1
- Serum dalotuzumab, Median [9, 11]: 52.2 μg ml^–1
- Serum dalotuzumab, Range [9, 11]: 45.2–102 μg ml^–1
- Serum dalotuzumab, Median [9, 12]: 63.5 μg ml^–1
- Serum dalotuzumab, Range [9, 12]: 43.7–86.4 μg ml^–1
- Serum dalotuzumab, Median [9, 13]: 52.3 μg ml^–1
- Serum dalotuzumab, Range [9, 13]: 45.4–92.3 μg ml^–1
- Serum dalotuzumab, Median [9, 17]: 49.6 μg ml^–1
- Serum dalotuzumab, Range [9, 17]: 32.5–66.7 μg ml^–1
- Trough concentrations (Ctrough) after the first administration ([9]; dalotuzumab 7.5 and 10 mg kg^–1, generally exceeded the target threshold level): > 25 μg ml^–1
- Maximum tolerated dose (MTD) [5, 18]: not reached
- most common adverse events [5, 18]: fatigue, hyperglycaemia, and back pain
- recommended phase II dose (RP2D) [5, 18]: 10 mg kg^–1 per week
